{"source": "ChEMBL document CHEMBL1123853", "about": "“A novel class of cardiotonics. Synthesis and pharmacological properties of [4-(substituted-amino)phenyl]pyridazinones and related derivatives” (1987)", "key": {"Canis familiaris [1]": {"species_on_record": "Canis familiaris", "assay": "Positive inotropic in the isolated papillary muscle of the dog.", "assay_type": "functional, Canis lupus familiaris", "summary_of_the_method": "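Right ventricular anterior papillary muscle with septum, from mongrel dogs (7–12 kg, pentobarbital 30 mg/kg iv). It was perfused at about 100 mmHg via the septal artery with blood from a heparinized donor dog and paced at 120/min (1 ms pulses, about 1.5× threshold). Isometric tension was recorded. Saline solutions were injected intra-arterially, with amrinone as reference. ED15 (15% rise in developed tension) was taken from log dose-response curves. Results are mean ± SEM (n = 7) or mean ± range (n = 2).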"}, "Canis familiaris [2]": {"test_system": "Canis familiaris", "assay": "Inotropic activity determined by evaluating the % change in Cardiac out put (CO)at a dose of 30 ug/kg administered intravenously […]", "assay_type": "functional, Canis lupus familiaris", "summary_of_the_method": "(§1)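 Mongrel dogs of either sex, 7–15 kg, anesthetized with sodium pentobarbital (30 mg/kg iv), open-chest, intubated and ventilated on room air. Compounds given intravenously. A femoral artery catheter with pressure transducer recorded SBP and DBP. dP/dtmax, right ventricular contractile force, cardiac output and heart rate were also recorded, as % change at each iv dose.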"}, "Canis familiaris [3]": {"test_system": "Canis familiaris", "assay": "Inotropic activity determined by evaluating the % change in Diastolic Blood Pressure (DBP) at a dose of 30 ug/kg administered intravenously […]", "assay_type": "functional, Canis lupus familiaris", "summary_of_the_method": "as §1"}, "Canis familiaris [4]": {"test_system": "Canis familiaris", "assay": "Inotropic activity determined by evaluating the maximum rate of rise in left ventricular pressure at a dose of 30 ug/kg administered intravenously […]", "assay_type": "functional, Canis lupus familiaris, Muscle tissue", "summary_of_the_method": "as §1"}, "Canis familiaris [5]": {"species_on_record": "Canis familiaris", "assay": "Positive inotropic activity determined in the […](that produced 30% increase in dose- response curves [dP/dt(max)])", "assay_type": "functional", "details": "Canis lupus familiaris", "summary_of_the_method": "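In the anesthetized open-chest dog (mongrel, 7–15 kg, pentobarbital 30 mg/kg iv, ventilated on room air), compounds were given intravenously and LV dP/dtmax was recorded. The dose giving a 30% rise in dP/dtmax was read from the dose-response curves. Results are mean ± SEM (n = 3) or mean ± range (n = 2).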"}, "Canis familiaris [6]": {"test_system": "Canis familiaris", "assay": "Inotropic activity determined by evaluating the % change in contractile force (CF) of right ventricle at a dose of 30 ug/kg administered intravenously […]", "assay_type": "functional, Canis lupus familiaris, Heart right ventricle", "summary_of_the_method": "as §1"}, "Canis familiaris [7]": {"test_system": "Canis familiaris", "assay": "Inotropic activity determined by evaluating the maximum rate of rise in left ventricular pressure at a dose of 100 ug/kg administered intravenously […]", "assay_type": "functional, Canis lupus familiaris, Muscle tissue", "summary_of_the_method": "as §1"}, "Canis familiaris [8]": {"test_system": "Canis familiaris", "assay": "Inotropic activity determined by evaluating the % change in Cardiac out put (CO)at a dose of 100 ug/kg administered intravenously […]", "assay_type": "functional, Canis lupus familiaris", "summary_of_the_method": "as §1"}, "Canis familiaris [9]": {"test_system": "Canis familiaris", "assay": "Inotropic activity determined by evaluating the % change in contractile force (CF) of right ventricle at a dose of 100 ug/kg administered intravenously […]", "assay_type": "functional, Canis lupus familiaris, Heart right ventricle", "summary_of_the_method": "as §1"}, "Canis familiaris [10]": {"test_system": "Canis familiaris", "assay": "Inotropic activity determined by evaluating the % change in Heart Rate (HR) at a dose of 100 ug/kg administered intravenously […]", "assay_type": "functional, Canis lupus familiaris", "summary_of_the_method": "as §1"}, "Canis familiaris [11]": {"test_system": "Canis familiaris", "assay": "Inotropic activity determined by evaluating the % change in Systolic Blood Pressure (SBP) at a dose of 30 ug/kg administered intravenously […]", "assay_type": "functional, Canis lupus familiaris, Muscle tissue", "summary_of_the_method": "as §1"}, "Canis familiaris [12]": {"test_system": "Canis familiaris", "assay": "Inotropic activity determined by evaluating the % change in Heart Rate (HR) at a dose of 30 ug/kg administered intravenously […]", "assay_type": "functional, Canis lupus familiaris", "summary_of_the_method": "as §1"}, "Canis familiaris [13]": {"test_system": "Canis familiaris", "assay": "Inotropic activity determined by evaluating the % change in Systolic Blood Pressure (SBP) at a dose of 100 ug/kg administered intravenously […]", "assay_type": "functional, Canis lupus familiaris, Muscle tissue", "summary_of_the_method": "as §1"}, "Canis familiaris [14]": {"test_system": "Canis familiaris", "assay": "Inotropic activity determined by evaluating the % change in Diastolic Blood Pressure (DBP) at a dose of 100 ug/kg administered intravenously […]", "assay_type": "functional, Canis lupus familiaris", "summary_of_the_method": "as §1"}, "Canis familiaris [15]": {"test_system": "Canis familiaris", "assay": "Inotropic activity determined by evaluating the % change in Diastolic Blood Pressure (DBP) at a dose of 10 ug/kg administered intravenously […]", "assay_type": "functional, Canis lupus familiaris", "summary_of_the_method": "as §1"}, "Canis familiaris [16]": {"test_system": "Canis familiaris", "assay": "Inotropic activity determined by evaluating the % change in Systolic Blood Pressure (SBP) at a dose of 10 ug/kg administered intravenously […]", "assay_type": "functional, Canis lupus familiaris", "summary_of_the_method": "as §1"}, "Canis familiaris [17]": {"test_system": "Canis familiaris", "assay": "Inotropic activity determined by evaluating the % change in Cardiac out put (CO)at a dose of 10 ug/kg administered intravenously […]", "assay_type": "functional, Canis lupus familiaris", "summary_of_the_method": "as §1"}, "Canis familiaris [18]": {"test_system": "Canis familiaris", "assay": "Inotropic activity determined by evaluating the % change in contractile force (CF) of right ventricle at a dose of 10 ug/kg administered intravenously […]", "assay_type": "functional, Canis lupus familiaris, Heart right ventricle", "summary_of_the_method": "as §1"}, "Canis familiaris [19]": {"test_system": "Canis familiaris", "assay": "Inotropic activity determined by evaluating the % change in Heart Rate (HR) at a dose of 10 ug/kg administered intravenously […]", "assay_type": "functional, Canis lupus familiaris", "summary_of_the_method": "as §1"}, "Canis familiaris [20]": {"test_system": "Canis familiaris", "assay": "Inotropic activity determined by evaluating the maximum rate of rise in left ventricular pressure at a dose of 10 ug/kg administered intravenously […]", "assay_type": "functional, Canis lupus familiaris, Muscle tissue", "summary_of_the_method": "as §1"}}}
{"compound": "CC(Nc1ccc(C2=NNC(=O)CC2)cc1)c1ccncc1", "note": "(stereo not drawn)", "values": [{"measurement": "ED15", "setting": "Canis familiaris [1]", "result": 33, "unit": "µg"}]}
{"compound": "CN(C)c1ccc(CNc2ccc(C3=NNC(=O)CC3)cc2)cc1", "values": [{"measurement": "ED15", "setting": "Canis familiaris [1]", "result": ">300", "unit": "µg"}]}
{"compound": "O=C1CCC(c2ccc(NCc3ccncc3)cc2)=NN1", "values": [{"measurement": "ED15", "setting": "Canis familiaris [1]", "result": ">300", "unit": "µg"}]}
{"compound": "O=C1CCC(c2ccc(NCc3cccnc3)cc2)=NN1", "values": [{"measurement": "ED15", "setting": "Canis familiaris [1]", "result": 86, "unit": "µg"}]}
{"compound": "O=C1CCC(c2ccc(NCc3ccnc4ccccc34)cc2)=NN1", "values": [{"measurement": "ED15", "setting": "Canis familiaris [1]", "result": ">300", "unit": "µg"}]}
{"compound": "CC1CC(c2ccc(Nc3ccncc3)cc2)=NNC1=O.Cl", "note": "(stereo not drawn)", "values": [{"measurement": "Change of CO", "setting": "Canis familiaris [2]", "result": 10.3, "unit": "%"}, {"measurement": "Change of DBP", "setting": "Canis familiaris [3]", "result": -9.8, "unit": "%"}, {"measurement": "dP/dt", "setting": "Canis familiaris [4]", "result": 24.2, "unit": "%"}, {"measurement": "ED30", "setting": "Canis familiaris [5]", "result": 0.072, "unit": "mg/kg"}, {"measurement": "Change of CF", "setting": "Canis familiaris [6]", "result": 22.5, "unit": "%"}, {"measurement": "dP/dt", "setting": "Canis familiaris [7]", "result": 43.8, "unit": "%"}, {"measurement": "Change of CO", "setting": "Canis familiaris [8]", "result": 23.3, "unit": "%"}, {"measurement": "ED15", "setting": "Canis familiaris [1]", "result": 4.7, "unit": "µg"}, {"measurement": "Change of CF", "setting": "Canis familiaris [9]", "result": 52.9, "unit": "%"}, {"measurement": "Change of HR", "setting": "Canis familiaris [10]", "result": 17.3, "unit": "%"}, {"measurement": "Change of SBP", "setting": "Canis familiaris [11]", "result": -5.9, "unit": "%"}, {"measurement": "Change of HR", "setting": "Canis familiaris [12]", "result": 4.6, "unit": "%"}, {"measurement": "Change of SBP", "setting": "Canis familiaris [13]", "result": -14.6, "unit": "%"}, {"measurement": "Change of DBP", "setting": "Canis familiaris [14]", "result": -26.1, "unit": "%"}]}
{"compound": "CC1CC(=O)NN=C1c1ccc(Nc2ccccn2)cc1.Cl", "note": "(stereo not drawn)", "values": [{"measurement": "Change of CO", "setting": "Canis familiaris [2]", "result": 15.8, "unit": "%"}, {"measurement": "Change of DBP", "setting": "Canis familiaris [3]", "result": -31, "unit": "%"}, {"measurement": "dP/dt", "setting": "Canis familiaris [4]", "result": 46.4, "unit": "%"}, {"measurement": "Change of DBP", "setting": "Canis familiaris [15]", "result": -22.4, "unit": "%"}, {"measurement": "Change of SBP", "setting": "Canis familiaris [16]", "result": -14.1, "unit": "%"}, {"measurement": "ED30", "setting": "Canis familiaris [5]", "result": 0.022, "unit": "mg/kg"}, {"measurement": "Change of CF", "setting": "Canis familiaris [6]", "result": 44.4, "unit": "%"}, {"measurement": "Change of CO", "setting": "Canis familiaris [17]", "result": 12.7, "unit": "%"}, {"measurement": "Change of CF", "setting": "Canis familiaris [18]", "result": 19.5, "unit": "%"}, {"measurement": "Change of HR", "setting": "Canis familiaris [19]", "result": 5.3, "unit": "%"}, {"measurement": "ED15", "setting": "Canis familiaris [1]", "result": 3.2, "unit": "µg"}, {"measurement": "Change of SBP", "setting": "Canis familiaris [11]", "result": -17.6, "unit": "%"}, {"measurement": "Change of HR", "setting": "Canis familiaris [12]", "result": 8.9, "unit": "%"}, {"measurement": "dP/dt", "setting": "Canis familiaris [20]", "result": 19.3, "unit": "%"}]}
